Bim-Mcl-1 – disrupts Bim peptide binding to human Mcl-1; Q07820; Bead-based flow cytometry, Bim peptide-Mcl-1 binding; inhibition, % at 10 µM; 0.1% of 190,000 active; AID 1009; in the data active means inhibition above about 40%;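 further: 0% = no compound tracer wells and 100% = peptide blocker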
Mcl1-Noxa inh – Mcl-1/Noxa interaction inhibition | Q07820 | TR-FRET Mcl-1/Noxa peptide binding, 2 h | inhibition, % at 21.7 µM | 1.5% of 220,000 active | AID 1022;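 active means compounds that cut the protein-peptide binding signal by more than 50% relative to plate controls in a single-dose test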;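 further: His-tagged Mcl-1 with rhodamine Noxa BH3 peptide and terbium anti-His antibody; 0% = Mcl-1 plus Noxa peptide wells and 100% = peptide-only wells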
MCL1 BIM primary – disrupts human MCL1 binding to BIM-BH3 peptide; Q07820; GST-MCL1 / FITC-Bim-BH3 fluorescence polarization; inhibition, % at 10.9 µM; 0.68% of 320,000 active;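 active means inhibition above the mean inhibition of all tested compounds plus 3 SD, set per campaign, cut at about 40% in these data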;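 further: 0% = DMSO wells and 100% = unlabeled Bim-BH3 peptide control; higher means more loss of mP so more displacement of Bim peptide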
T cell HTS – T cell immune modulators affecting CD8 T cell-vesicle binding; 2C CD8+ T cell-vesicle binding, flow cytometry; hits give low values; response (vesicle binding), % at 7 µM; 0.068% of 330,000 active;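 active means response, share of CD8 T cells binding vesicles, and their 90th percentile fluorescence all below set limits, cut at about 80% in these data, passing the limit was not always enough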;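 further: values below 100% mean blocked vesicle binding to the CD8+ T cells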
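Test system: purified 2C TCR transgenic mouse naive CD8+ T cells. Probe or stimulus: QL9-peptide-loaded Drosophila micro-vesicles bearing Ld, ICAM-1 and B7-1. Incubation: binding step 1.5 h, 37 °C, antibody labelling 20 min, ice. Measured by: flow cytometry of vesicle-bound cells.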
DSG3 Ab inh – inhibitors of pemphigus antibody binding to human desmoglein-3; 0.48% of 310,000 active; binding (percent of control), % at 10 µM; AID 588358; DSG3-coupled beads, scFv-anti-DSG3-GFP binding, flow cytometry; hits give low values; P32926;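 active means binding more than 3 SD below its plate's average and above zero; inconclusive means below that plate limit but binding exactly zero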;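 further: hits lower antibody fragment binding to DSG3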
Mcl1-Bid inh – Mcl-1/Bid interaction inhibition. 0.97% of 220,000 active. TR-FRET Mcl-1/Bid-Dy647 peptide binding, 1536-well. Q07820. AID 1021. inhibition, % at 21.7 µM;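 active means compounds that cut the binding signal by more than half at the single screening dose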;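 further: His-tagged Mcl-1 with europium anti-His antibody binding Bid BH3 peptide; 0% = Mcl-1 plus peptide wells and 100% = peptide-only wells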
Bcl-xL conf – Bcl-xL (human) inhibition, MCL1 counter-screen confirmation. GST-Bcl-xL / FITC-Bim BH3 peptide FP binding. inhibition, % at 10.9 µM. 54% of 1,700 active. shares compounds with MCL1 BIM primary. AID 2166;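 active means inhibition above a cutoff equal to the mean inhibition of all tested compounds plus 3 SD, cut at about 30% in these data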;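 further: 0% = DMSO wells and 100% = unlabeled Bim BH3 control peptide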
Target sequence (Q07817 whole entry, looked up): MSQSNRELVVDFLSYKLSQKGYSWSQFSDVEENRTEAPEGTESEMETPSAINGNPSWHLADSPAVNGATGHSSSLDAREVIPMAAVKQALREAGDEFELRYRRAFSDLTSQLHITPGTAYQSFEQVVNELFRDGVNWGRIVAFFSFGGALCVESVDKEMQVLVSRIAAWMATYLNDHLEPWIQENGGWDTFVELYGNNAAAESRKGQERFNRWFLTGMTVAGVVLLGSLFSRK
MCL1 inh confirm – MCL1-BIM-BH3 interaction inhibition, confirmation; shares compounds with MCL1 BIM primary; GST-MCL1 / FITC-Bim-BH3 fluorescence polarization; inhibition, % at 10.9 µM; 61% of 1,700 active;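 active means inhibition above the average of all tested compounds plus 3 SD, cut at about 40% in these data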;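 further: 0% = DMSO wells and 100% = unlabeled Bim-BH3 control peptide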
An asterisk follows results filed as active; i = inactive; u = inconclusive; x = no result given; + = active, no number. Only some compounds are listed: those with a hit (about 2.3% of all), similar ones and a draw of the others.

SMILES | Bim-Mcl-1 | Mcl1-Noxa inh | MCL1 BIM primary | T cell HTS | DSG3 Ab inh | Mcl1-Bid inh | Bcl-xL conf | MCL1 inh confirm
CC(=O)Nc1ccc(NC2=CC(=O)c3ccccc3C2=O)cc1 | x | x | 2.0 | 144.4 | 86.6 | x | x | x
Cc1cc(SCC(=O)N/N=C/c2ccc(O)c(O)c2O)c(C)cc1Br | -2.0 | 84.2* | 50.7* | 573.7 | 98.3 | 17.7 | 6.7 | 34.4
N#Cc1ccccc1OCC(=O)Nc1ccc(S(=O)(=O)N2CCOCC2)cc1 | x | x | x | 163.4 | 97.6 | x | x | x
CCOc1ccccc1Nc1nnc(C)c(=O)[nH]1 | -5.0 | 8.7 | -7.2 | 562.0 | 64.8 | 9.2 | x | x
C=CCc1cc(Cl)ccc1OCCOCCN(C)C | -2.0 | 26.8 | 10.4 | 620.5 | 96.4 | 15.1 | x | x
Cc1ccc(NC(=O)CSCC(=O)N(C)Cc2c(F)cccc2Cl)cc1 | x | x | x | x | 100.5 | x | x | x
Cc1c(C(=O)/C=C/c2ccccc2F)c2cc(O)ccc2n1C | x | x | x | x | 99.0 | x | x | x
Cc1cccn2c(=O)c(C=C(C#N)C#N)c(N3CCN(C)CC3)nc12 | x | x | 53.4* | 204.7 | 108.9 | x | 11.9 | 18.4
Cc1ccc(-c2c(=O)n(OCc3ccccn3)c3ccccc3[n+]2[O-])cc1 | -4.0 | -12.7 | x | x | x | -11.1 | x | x
O=C(NCCS(=O)(=O)N1CCN(c2ccccc2F)CC1)c1cc(=O)c2ccccc2o1 | x | x | -1.2 | 351.5 | 101.0 | x | x | x
O=C(CN1C(=O)/C(=C/c2ccco2)SC1=S)Nc1ccc(O)c(C(=O)O)c1 | x | x | 57.7* | 101.7 | 101.0 | x | 23.4 | 47.4*
CC1C2C(c3ccccc3)N(C)C(=O)N(C)C2N(C)C(=O)N1C (stereo not given) | -1.0 | 1.0 | 55.4* | 139.9 | x | -26.9 | 38.0* | 44.9*
COc1ccc(N=Nc2c(C)[nH]c3ccccc23)cc1 | x | x | 15.0 | 529.4 | 119.2 | x | x | x
COc1ccc(OC)c(/C=C/c2nc3ccccc3[nH]c2=O)c1 | x | x | 83.2* | 284.8 | 90.2 | x | 97.5* | 99.1*
O=C(c1nc2ccc(Cl)cn2c1CN1CCCC1)N1CCc2ccccc2C1 | x | x | 67.4* | 483.9 | 109.2 | x | 62.7* | 87.2*
CN(C)c1ccc(O)c2c1CC1CC3[C@@H](N(C)C)C(=O)C(C(N)=O)=C(O)[C@]3(O)C(=O)C1=C2O (stereo not given in full) | -3.0 | 28.1 | 60.9* | 509.5 | x | -12.1 | 25.7 | 67.2*
CSCC(C)N1CCC(Oc2cccc(C(=O)NCc3ccccn3)c2)CC1 (stereo not given) | x | x | 55.8* | i | 115.4 | x | 56.0* | 69.9*
Nc1ccccc1C#CC(=O)c1ccccc1 | x | x | -8.5 | 405.4 | 100.0 | x | x | x
COc1c(C)cc(Br)cc1C(=O)Nc1ccc(C)cc1[N+](=O)[O-] | 8.0 | 3.1 | -0.7 | 264.5 | 93.6 | 9.2 | x | x
COc1ccc(C2C=C(c3ccccc3)Nc3nc(NC(C)=O)nn32)cc1 (stereo not given) | -4.0 | 32.4 | 60.0* | 210.4 | x | -19.1 | 59.5* | 79.7*
C=CCn1c(SCC(=O)c2ccc(O)c(O)c2)nnc1-c1ccccc1OC | -2.0 | 18.7 | 54.3* | 180.2 | 98.7 | -57.8 | 8.7 | 17.9
O=C(O)CCCCCN1C(=O)/C(=C\c2ccncc2)SC1=S | -3.0 | 0.2 | 7.5 | 465.1 | 118.1 | -42.3 | x | x
Cc1ccc(CNc2ccc3c(c2)OCO3)cc1 | 6.0 | 24.6 | 158.6* | 277.4 | 101.6 | -41.8 | 106.0* | 134.9*
CCOC(=O)C1CCCN(C(=O)C2c3ccccc3Oc3ccccc32)C1 (stereo not given) | -3.0 | 6.7 | + | 270.3 | 102.4 | 3.1 | 42.0* | 55.4*
Cc1ccc(-c2nnc3ccc(SCC(=O)NCc4ccco4)nn23)cc1 | 0.0 | 15.4 | -0.6 | 208.3 | 98.1 | 4.2 | x | x

Source: PubChem
